This is an account of results in ChEMBL document CHEMBL4373718, “Germacrane Sesquiterpenoids as a New Type of Anticardiac Fibrosis Agent Targeting Transforming Growth Factor β Type I Receptor” (J Med Chem, 2019).

Calls of active or inactive are those of the source. The rule behind the calls is not given here.

In data set [1] the target is T1, TGF-beta receptor type-1 (Rattus norvegicus) (UniProt P80204).
T1 sequence (whole entry): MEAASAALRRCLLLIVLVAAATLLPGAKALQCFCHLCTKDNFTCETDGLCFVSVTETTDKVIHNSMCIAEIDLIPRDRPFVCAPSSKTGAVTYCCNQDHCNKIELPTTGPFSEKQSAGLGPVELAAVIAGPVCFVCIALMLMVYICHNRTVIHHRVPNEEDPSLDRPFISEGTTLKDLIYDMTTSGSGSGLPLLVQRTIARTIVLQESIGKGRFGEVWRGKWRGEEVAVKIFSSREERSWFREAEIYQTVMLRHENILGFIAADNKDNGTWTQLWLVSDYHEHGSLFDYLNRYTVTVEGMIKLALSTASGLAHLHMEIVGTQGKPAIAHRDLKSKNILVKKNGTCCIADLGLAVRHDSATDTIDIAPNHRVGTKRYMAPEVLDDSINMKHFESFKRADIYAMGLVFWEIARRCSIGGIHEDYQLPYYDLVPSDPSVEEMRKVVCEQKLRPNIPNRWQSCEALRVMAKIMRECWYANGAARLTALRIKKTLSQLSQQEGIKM
The experiment in a line: Inhibition of TGFbeta1 receptor in TGFbeta1-stimulated Sprague-Dawley rat cardiac fibroblasts assessed as reduction in collagen 1 expression measured after 12 hrs by Western blot analysis. In short, it runs like this:
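Primary rat cardiac fibroblasts (passages 2–4, 3×10^5 per well) treated with compound plus 10 ng/mL TGFβ1 for 12 h; tested at 2.5, 5 and 10 µM. Lysates run on 10% SDS-PAGE (30 µg protein), probed for FN, α-SMA and collagen I/III, and quantified by densitometry against GAPDH. N=3 independent experiments.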
(In general: A western blot detects proteins with antibodies after separation by electrophoresis.)

Data set [2] concerns the target T1, TGF-beta receptor type-1 (Rattus norvegicus). Kind of data set: Inhibition of TGFbeta1 receptor in TGFbeta1-stimulated Sprague-Dawley rat cardiac fibroblasts assessed as reduction in fibronectin mRNA expression at 2.5 to 10 uM measured after 12 hrs by qRT-PCR analysis. An outline of the steps:
(§1)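 Primary rat cardiac fibroblasts (3×10^5 per well) treated with compound plus 10 ng/mL TGFβ1 for 12 h. Total RNA extracted and target transcripts measured by SYBR Green qRT-PCR, normalized to GAPDH.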
(In general: In qPCR the cycle at which signal appears reflects the starting amount.)

For data set [3] the target is unchanged. The experiment in a line: Inhibition of TGFbeta1 receptor in TGFbeta1-stimulated Sprague-Dawley rat cardiac fibroblasts assessed as reduction in collagen 3 mRNA expression at 2.5 to 10 uM measured after 12 hrs by qRT-PCR analysis. An outline of the steps:
as §1

Data set [4] in a line: Effect on total Smad2 expression in TGFbeta1-stimulated Sprague-Dawley rat cardiac fibroblasts at 10 uM measured after 5 to 30 mins by Western blot analysis. Format: ADME.
Data set [5] deals with T1, TGF-beta receptor type-1 (Rattus norvegicus). The experiment in a line: Inhibition of TGFbeta1 receptor in TGFbeta1-stimulated Sprague-Dawley rat cardiac fibroblasts assessed as reduction in Smad3 nuclear translocation at 10 uM measured after 5 mins by Western blot analysis. An outline of the steps: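 Primary rat cardiac fibroblasts treated with 10 µM compound plus 10 ng/mL TGFβ1 for 5 min. Nuclear and cytosolic fractions separated with a kit and Smad2/Smad3 measured by Western blot.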

For data set [6], the system named is Rattus norvegicus. Kind of data set: Antifibrotic activity in abdominal aortic constriction Sprague-Dawley rat model of cardiac fibrosis assessed as decrease in heart fibronectin level at 5 mg/kg, ip administered once daily for 4 weeks measured post-last dose by immunohistochemical analysis relative to control. Format: functional. More on the design: scale not given: the % may be the effect or the level left. In short, it runs like this: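 Male SD rats (200–250 g) with abdominal aortic constriction (suture tied over a 21-G probe above the renal arteries), under pentobarbital 30 mg/kg ip. Dosed ip daily for 4 weeks. Vehicle was saline with 0.5% DMSO and 5% Kolliphor HS 15. Groups: sham, AAC, AAC+nifedipine 10 mg/kg, n=8 each. Formalin-fixed paraffin sections 4 µm thick; FN and α-SMA by immunohistochemistry, collagen by Masson's trichrome; stained area measured.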

For data set [7], the system named is Rattus norvegicus. The experiment in a line: Antifibrotic activity in abdominal aortic constriction Sprague-Dawley rat model of cardiac fibrosis assessed as down regulation of collagen expression in heart at 5 mg/kg, ip administered once daily for 4 weeks measured post-last dose by Western blot analysis. The class given is functional, organism-based. In short, it runs like this: (§2)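 AAC rats dosed ip daily for 4 weeks, n=8 per group. Hearts homogenized in lysis buffer with protease and phosphatase inhibitors and spun at 12,000 rpm for 30 min at 4 °C. Nuclear and cytoplasmic fractions prepared with a kit. Protein measured by BCA; 30 µg run on 10% SDS-PAGE, transferred to PVDF and immunoblotted; bands quantified by densitometry.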

In data set [8] the test system is Rattus norvegicus. The experiment in a line: Antifibrotic activity in abdominal aortic constriction Sprague-Dawley rat model of cardiac fibrosis assessed as reduction in Smad2 phosphorylation in heart at 5 mg/kg, ip administered once daily for 4 weeks measured post-last dose by Western blot analysis. Format: functional, organism-based. An outline of the steps: as §2

Data set [9] concerns Rattus norvegicus. Kind of data set: Antifibrotic activity in abdominal aortic constriction Sprague-Dawley rat model of cardiac fibrosis assessed as diastolic left ventricular internal diameter at 5 mg/kg, ip administered once daily for 4 weeks measured post-last dose by echocardiography (reference value: 7.60 +/- 0.63 mm). The class given is functional.
Data set [10] concerns Rattus norvegicus. The experiment in a line: Antifibrotic activity in abdominal aortic constriction Sprague-Dawley rat model of cardiac fibrosis assessed as diastolic left ventricular posterior wall thickness at 5 mg/kg, ip administered once daily for 4 weeks measured post-last dose by echocardiography (reference value: 2.33 +/- 0.31 mm). The class given is functional.

`C=C(C)[C@@H]1C/C=C(\C)C(=O)CCC2=C[C@@H]1OC2=O`: in data set [1], the inhibition entry was “Dose-dependent effect”. Also, the inhibition entry in data set [2], in data set [3] and in [5] was “Active” throughout. In addition, the Activity result was “Non-Toxic” in [4], 90.7% in the data set on Rattus norvegicus [6], 8.3 mm with Rattus norvegicus [9] and 2 mm in the data set on Rattus norvegicus [10]. Further, the result in the data set with Rattus norvegicus [7] and in the data set with Rattus norvegicus [8] was Active.
